Active and inactive are the calls of the source. The rule behind the calls is not given here.
Assays:
Actinomyces viscosus [1] = experiment: Chlorohexidine coefficient for Actinomyces viscosus M-100; type: functional
Summary of the method: (§1)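 Hydroxylapatite-grown plaques were exposed once daily for 2 min to varying concentrations of agent until the organisms were killed. The highest level tested was 0.2% w/v for 5 days. Tests were run in duplicate. PBI is the concentration (mM) × duration (min) × frequency (days) needed for plaque kill. CC is the chlorhexidine PBI divided by the test-agent PBI.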

Actinomyces viscosus [2] = experiment: Plaque bactericidal index against Actinomyces viscosus M-100 measured as chlorohexidine coefficient; type: functional; summary of the method: as §1
Streptococcus sobrinus [3] = experiment: Minimal bactericidal concentration against Streptococcus sobrinus 6715-13; type: functional
Summary of the method: (§2)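 Plaques were grown on standardized ceramic hydroxylapatite plates and immersed once in agent for 30 min. They were rinsed with sterile distilled water, moved to fresh broth and incubated anaerobically at 37 °C. Kill meant no further culture acid production, no turbidity change, and no growth when 48-h post-treatment plaque samples were subcultured. Tests were run in duplicate.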

Streptococcus sobrinus [4] = experiment: Plaque bactericidal index against Streptococcus sobrinus 6715-13 measured as chlorohexidine coefficient; type: functional; summary of the method: as §1
Streptococcus sobrinus [5] = experiment: Chlorohexidine coefficient for Streptococcus sobrinus 6715-13; type: functional; summary of the method: as §1
Actinomyces viscosus [6] = experiment: Plaque bactericidal index against Actinomyces viscosus M-100 measured as chlorohexidine coefficient; not bactericidal at highest concentration tested (0.2% w/v, 2min, 5 days); type: functional, organism-based; summary of the method: as §1
Streptococcus sobrinus [7] = experiment: Minimal bactericidal concentration against d Streptococcus sobrinus 6715-13; Not active at 20 mM; type: functional, organism-based; summary of the method: as §2
Streptococcus sobrinus [8] = experiment: Plaque bactericidal index against Streptococcus sobrinus 6715-13 measured as chlorohexidine coefficient; d=Not bactericidal at highest concentration tested (0.2% w/v, 2min, 5 days); type: functional, organism-based; summary of the method: as §1
Streptococcus sobrinus [9] = experiment: Minimal bactericidal concentration against Streptococcus sobrinus 6715-13.; type: functional; summary of the method: as §2

Compound	CC (Actinomyces viscosus [1])	PBI (Actinomyces viscosus [2])	MBC (Streptococcus sobrinus [3]) [µM]	PBI (Streptococcus sobrinus [4])	CC (Streptococcus sobrinus [5])	PBI (Actinomyces viscosus [6])	MBC (Streptococcus sobrinus [7])	PBI (Streptococcus sobrinus [8])	MBC (Streptococcus sobrinus [9]) [µM]
CCCCCCCCCn1ccc(=NCCCCCCC)cc1.Cl	1.7	11.3	1410	8.5	3	–	–	–	–
CCCCCCCCCn1ccc(=NCCCCCC)cc1.Cl	2.2	8.8	290	2.9	8.8	–	–	–	–
Br.CCCCCCCCN=c1ccn(CCCCCCC)cc1	2.5	7.8	1300	7.8	3.3	–	–	–	–
Br.CCCCC(CC)CN=c1ccn(CC(CC)CCCC)cc1 (stereo not drawn)	1	20	1250	20	1.3	–	–	–	–
CCCCCCCCCN=c1ccn(CCCCCCCCC)cc1.Cl	4	5.2	2610	10.4	2.5	–	–	–	–
CCCCCCCCN=c1ccn(Cc2ccccc2)cc1.Cl	1.6	12	1500	24	1.1	–	–	–	–
Br.CCCCCCCCn1ccc(=NCCCCCCC)cc1	1.8	10.4	1300	10.4	2.5	–	–	–	–
CCCCCCCCn1ccc(=NCCCCCC)cc1.Cl	6.4	3	310	4.6	5.6	–	–	–	–
Br.CCCCCCCCCN=c1ccn(CCCCCCCC)cc1	1.9	9.7	1210	9.7	2.6	–	–	–	–
CCCCCCCCCN=c1ccn(CCCCCC)cc1.Cl	6.6	2.9	290	2.9	8.8	–	–	–	–
CN=c1ccn(C)cc1	–	–	–	–	–	Not bactericidal	inactive	Not bactericidal	–
CCCCCCCn1ccc(=NCCCCCC)cc1.Cl	3	6.4	–	12.8	2	–	–	–	1600
Br.CCCCCCCCN=c1ccn(CCCCCC)cc1	1.4	13.5	1350	10.8	2.4	–	–	–	–
CCCCCCCCN=c1ccn(Cc2ccc(Cl)cc2)cc1.Cl	3.6	5.4	270	10.9	2.3	–	–	–	–

Source: ChEMBL document CHEMBL1123990, “The in vitro dental plaque inhibitory properties of a series of N-[1-alkyl-4(1H)-pyridinylidene]alkylamines” (1988)
